In general, inhibition refers to the share of the control response that was lost under treatment.

Experimental findings from ChEMBL document CHEMBL2331242, “Amberlite IR-120H catalyzed MCR: design, synthesis and crystal structure analysis of 1,8-dioxodecahydroacridines as potential inhibitors of sirtuins” (Bioorg Med Chem Lett, 2013) are described below.

Chain of NAD-dependent histone deacetylase SIR2 (Saccharomyces cerevisiae S288c) (P06700 whole entry): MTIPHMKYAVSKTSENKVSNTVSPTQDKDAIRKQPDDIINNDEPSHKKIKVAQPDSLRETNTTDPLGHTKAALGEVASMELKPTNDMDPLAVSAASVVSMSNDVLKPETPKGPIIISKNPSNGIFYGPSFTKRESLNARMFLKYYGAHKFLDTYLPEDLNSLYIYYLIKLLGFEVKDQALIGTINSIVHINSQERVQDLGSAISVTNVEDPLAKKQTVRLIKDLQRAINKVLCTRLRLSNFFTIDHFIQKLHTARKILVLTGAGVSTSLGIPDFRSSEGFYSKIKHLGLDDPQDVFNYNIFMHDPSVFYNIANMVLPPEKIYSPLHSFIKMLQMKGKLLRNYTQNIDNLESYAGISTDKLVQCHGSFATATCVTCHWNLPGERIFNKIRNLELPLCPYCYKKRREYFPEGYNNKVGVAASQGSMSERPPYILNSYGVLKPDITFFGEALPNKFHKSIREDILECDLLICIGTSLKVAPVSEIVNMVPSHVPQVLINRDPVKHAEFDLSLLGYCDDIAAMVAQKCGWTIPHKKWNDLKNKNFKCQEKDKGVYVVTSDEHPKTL

The assay deals with NAD-dependent histone deacetylase SIR2 (Saccharomyces cerevisiae S288c) (UniProt P06700). Description: Inhibition of yeast TEL::-URA3 Sir2 assessed as growth inhibition of yeast at 50 uM after 24 to 48 hrs. In outline:
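Yeast cell-based reporter silencing screen for Sir2, the yeast homologue of SIRT1. Strain TEL::URA3 (MATα ura3-52 lys2-801 ade2-101 trpΔ63 his3Δ200 leu2-Δ1 TEL adh4::URA3) carries URA3 inserted at a telomeric locus, where Sir2 silences it. Inhibition was scored as inhibition of growth of this strain in the presence of 5-fluoroorotic acid. Compounds were tested at 50 µM, with splitomicin as the reference inhibitor.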
Consider `CC1(C)CC(=O)C2=C(C1)N(c1ccc(C(F)(F)F)cc1)C1=C(C(=O)CC(C)(C)C1)C2c1cccc(O)c1`, for which the inhibition turned out to be 28.5%.
Next, `CC1(C)CC(=O)C2=C(C1)N(c1ccc(Br)cc1)C1=C(C(=O)CC(C)(C)C1)C2c1cccc(O)c1`: 32.5%; `CC(=O)c1ccc(N2C3=C(C(=O)CC(C)(C)C3)C(c3cccc(O)c3)C3=C2CC(C)(C)CC3=O)cc1`: 12.8%; `CC1(C)CC(=O)C2=C(C1)N(c1ccc(Br)cc1)C1=C(C(=O)CC(C)(C)C1)C2c1ccc2ccccc2c1`: 10.6%.
Next, `CC1(C)CC(=O)C2=C(C1)N(c1ccc(F)cc1)C1=C(C(=O)CC(C)(C)C1)C2c1cccc(F)c1`: 28.4%; `CC1(C)CC(=O)C2=C(C1)N(c1ccc(C#N)cc1)C1=C(C(=O)CC(C)(C)C1)C2c1cccc(O)c1`: 17.9%.
The figure for `CC1(C)CC(=O)C2=C(C1)N(c1ccc(I)cc1)C1=C(C(=O)CC(C)(C)C1)C2c1cccc(O)c1` is 41.1%; for `CC1(C)CC(=O)C2=C(C1)N(c1ccccc1)C1=C(C(=O)CC(C)(C)C1)C2c1ccccc1O` it is 15.6%; for `CCOC(=O)c1c(N2C3=C(C(=O)CC(C)(C)C3)C(c3cccs3)C3=C2CC(C)(C)CC3=O)sc2c1CCCC2` it is 16.2%.
`CC1(C)CC(=O)C2=C(C1)N(c1ccc(I)cc1)C1=C(C(=O)CC(C)(C)C1)C2c1cccc([N+](=O)[O-])c1`: the inhibition was determined as 35.2%.
For `Cc1ccc(N2C3=C(C(=O)CC(C)(C)C3)C(c3cccc(O)c3)C3=C2CC(C)(C)CC3=O)cc1`, the inhibition is 30.2%.
Next, `CC1(C)CC(=O)C2=C(C1)N(c1ccccc1I)C1=C(C(=O)CC(C)(C)C1)C2c1cccc(O)c1`: 23.7%.
Next, `CC1(C)CC(=O)C2=C(C1)N(c1ccc(Cl)cc1)C1=C(C(=O)CC(C)(C)C1)C2c1cccc([N+](=O)[O-])c1`: 29.2%; `CC1(C)CC(=O)C2=C(C1)N(c1ccc(F)cc1)C1=C(C(=O)CC(C)(C)C1)C2c1cccc(O)c1`: 33.5%.
Next, `CC1(C)CC(=O)C2=C(C1)N(c1ccc(I)cc1)C1=C(C(=O)CC(C)(C)C1)C2c1cccs1`: 13%.
